Activity calls are given as the source filed them. No cut-off for these calls is given here.
Columns and labels:
[1] = biological target: T1, Estrogen-related receptor gamma (Homo sapiens) (UniProt P62508); assay: Effect on interaction between ERRgamma ligand binding domain and RIP140 by FRET assay
T1 sequence (whole entry): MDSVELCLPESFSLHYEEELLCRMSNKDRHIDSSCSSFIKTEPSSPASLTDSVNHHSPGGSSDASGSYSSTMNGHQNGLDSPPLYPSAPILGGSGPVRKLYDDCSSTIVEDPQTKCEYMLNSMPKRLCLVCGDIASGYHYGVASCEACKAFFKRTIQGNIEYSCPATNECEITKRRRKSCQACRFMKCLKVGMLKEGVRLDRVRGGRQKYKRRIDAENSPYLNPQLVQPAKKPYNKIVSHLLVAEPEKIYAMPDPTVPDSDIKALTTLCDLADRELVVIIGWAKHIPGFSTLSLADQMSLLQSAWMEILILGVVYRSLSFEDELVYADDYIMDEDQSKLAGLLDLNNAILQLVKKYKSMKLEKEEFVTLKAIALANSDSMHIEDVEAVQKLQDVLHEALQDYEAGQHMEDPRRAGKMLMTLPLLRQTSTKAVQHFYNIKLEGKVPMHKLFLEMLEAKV

[2] = biological target: T2, Steroid hormone receptor ERR1 (Homo sapiens) (UniProt P11474); assay: Effect on interaction between ERRalpha ligand binding domain and RIP140 at 30 uM by FRET assay
T2 sequence (whole entry): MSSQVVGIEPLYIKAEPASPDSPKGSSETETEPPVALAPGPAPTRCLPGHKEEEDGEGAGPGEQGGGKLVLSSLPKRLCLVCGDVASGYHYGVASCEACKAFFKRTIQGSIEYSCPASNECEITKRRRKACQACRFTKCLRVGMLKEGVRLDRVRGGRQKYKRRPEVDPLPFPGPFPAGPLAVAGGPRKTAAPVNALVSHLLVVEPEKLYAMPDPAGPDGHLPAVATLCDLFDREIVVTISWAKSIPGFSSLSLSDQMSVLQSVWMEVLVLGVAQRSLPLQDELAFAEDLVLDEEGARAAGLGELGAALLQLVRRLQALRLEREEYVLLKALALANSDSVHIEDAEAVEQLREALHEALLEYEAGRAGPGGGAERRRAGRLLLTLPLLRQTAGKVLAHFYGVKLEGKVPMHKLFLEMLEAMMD

[3] = biological target: T2, Steroid hormone receptor ERR1 (Homo sapiens); assay: Activity at human ERRalpha expressed in HeLa cells assessed as estrogen response element activation at 50 uM after 24 ro 30 hrs by luciferase reporter gene assay; assay type: cell-based
Summary of the method: (§1)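 HeLa cells were co-transfected with an expression vector for human ERRα (wild type, or the F272A point mutant for line 1) and a luciferase reporter driven by a triple repeat of an estrogen response element. Luciferase activity in compound-exposed cells was compared with vehicle-treated cells.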

HeLa [4] = assay: Activity at human ERRalpha F272A mutant expressed in HeLa cells assessed as estrogen response element activation after 24 to 30 hrs by luciferase reporter gene assay; assay type: cell-based; summary of the method: as §1
HeLa [5] = assay: Activity at human ERRalpha F272A mutant expressed in HeLa cells assessed as estrogen response element activation at 10 uM after 24 to 30 hrs by luciferase reporter gene assay; assay type: cell-based
Summary of the method: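 HeLa cells transiently co-transfected with an expression vector for human ERRα (F272A point mutant) and a luciferase reporter carrying a triple repeat of the estrogen response element. Cells were exposed to compound, and luciferase activity was read relative to vehicle-treated cells.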

SMILES | Activity [1] | Activity [2] | Activity [3] | Activity (HeLa [4]) | Activity (HeLa [5])
CC(C)(C)CNC(=O)c1ccc(O)cc1 | inactive | inactive | inactive | – | –
CC/C=N/NC(=O)c1ccc(O)cc1 | inactive | inactive | inactive | – | –
CCCCNC(=O)c1ccc(O)cc1 | inactive | inactive | inactive | – | –
C=C(C)CNC(=O)c1ccc(O)cc1 | inactive | inactive | inactive | – | –
CCCNC(=O)c1ccc(O)cc1 | inactive | inactive | inactive | – | –
CCC(C)C(C)/C=N/NC(=O)c1ccc(O)cc1 (configuration not stated) | inactive | inactive | inactive | – | –
CC(C)c1ccc(/C=N/NC(=O)c2ccc(O)cc2)cc1 | – | – | – | inactive | –
CNC(=O)c1ccc(O)cc1 | inactive | inactive | inactive | – | –
C=CCC/C=N/NC(=O)c1ccc(O)cc1 | inactive | inactive | inactive | – | –
CCCCC/C=N/NC(=O)c1ccc(O)cc1 | inactive | inactive | inactive | – | –
CC(C)CCNC(=O)c1ccc(O)cc1 | inactive | inactive | inactive | – | –
NC(=O)c1ccc(O)cc1 | inactive | inactive | inactive | – | –
CC(C)NC(=O)c1ccc(O)cc1 | inactive | inactive | inactive | – | –
CCNC(=O)c1ccc(O)cc1 | inactive | inactive | inactive | – | –
C=C(/C=N/NC(=O)c1ccc(O)cc1)CC | inactive | inactive | inactive | – | –
CC(C)/C=N/NC(=O)c1ccc(O)cc1 | inactive | inactive | inactive | – | –
CC(C)CNC(=O)c1ccc(O)cc1 | inactive | inactive | inactive | – | inactive
CCC(C)/C=N/NC(=O)c1ccc(O)cc1 (configuration not stated) | inactive | inactive | inactive | – | –
CCCCCNC(=O)c1ccc(O)cc1 | inactive | inactive | inactive | – | –
CN(C)CCc1c[nH]c2ccc(-c3cccc4ccccc34)cc12 | – | – | – | – | inactive
